Most compounds without a hit are left out; they make up all but 9.6% or so of the library.
PMI act = activators of human phosphomannose isomerase; P34949; purified human PMI, coupled resazurin fluorescence, 20 min; stronger effect = higher value; 1 = vehicle control, 0 substrate-free wells; activation factor at 20 µM; 190,000 tested, 0.005% active; AID 1214;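 active = activation factor of 2 or more at 20 µM, relative to plate controls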
Target sequence (P34949 whole entry, looked up): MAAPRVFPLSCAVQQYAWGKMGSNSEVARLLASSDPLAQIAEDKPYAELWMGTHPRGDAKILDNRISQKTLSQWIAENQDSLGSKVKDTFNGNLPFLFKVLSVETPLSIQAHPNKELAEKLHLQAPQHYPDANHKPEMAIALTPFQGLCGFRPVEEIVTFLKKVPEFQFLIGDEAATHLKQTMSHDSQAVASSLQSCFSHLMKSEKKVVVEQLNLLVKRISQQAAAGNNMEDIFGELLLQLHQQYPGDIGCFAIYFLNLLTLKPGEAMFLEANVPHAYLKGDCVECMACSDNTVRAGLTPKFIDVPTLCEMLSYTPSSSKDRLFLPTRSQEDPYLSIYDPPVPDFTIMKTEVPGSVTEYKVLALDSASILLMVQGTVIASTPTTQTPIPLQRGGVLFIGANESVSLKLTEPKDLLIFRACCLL
PMI act hi M6P = increases human PMI activity with near-saturating mannose 6-phosphate | AID 1216 | coupled PMI enzyme assay, resazurin fluorescence, 20 min; stronger effect = higher value; 1 = untreated enzyme, 0 = substrate-free blank | 190,000 tested, 0.34% active | activation factor at 20 µM;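 active = activation factor of 2 or more at 20 µM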
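Material: human phosphomannose isomerase with PGI, G6PDH, diaphorase coupling enzymes. Quantity: 15 ng/mL PMI. Medium: HEPES pH 7.4 buffer with MgCl2 and Tween-20. Reagent: Near-saturating mannose-6-phosphate, 1.0 mM. Compound: 20 µM single dose. Times: enzyme reaction with compound 20 min at room temperature. Detection: resorufin fluorescence at Ex 544/Em 590 nm.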
Lmaj promast = Leishmania major promastigote growth inhibition | Leishmania major promastigotes, resazurin fluorescence viability | inhibition, % at 10 µM | 200,000 tested, 9% active | AID 1063; in the data active = inhibition above about 50%;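 note: promastigotes grown with compound for 44 hours at 28 °C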
PTEN del growth = PTEN-deleted cell growth suppression | 140,000 tested, 1.2% active | HCT116 PTEN-null viability, CellTiter-Glo, 60 h; stronger effect = lower value | viability, % at 10 µM;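 active = viability at or below a set limit, 4 SD under the median of all tested compounds, cut at about 3.7% in these data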;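 note: PTEN knockout HCT116 line with beta catenin targeted HCT116 as companion control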
HCT116 bCat-KO = beta-catenin-lacking colon tumor cell growth suppression | AID 818 | 140,000 tested, 1.5% active | viability, % at 10 µM | HCT116 beta-catenin knockout viability, CellTiter-Glo, 60 h; stronger effect = lower value;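 active = viability at or under a set limit, the compound median less 4 SD, cut at about 6% in these data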;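 note: 0% = Hyamine 1622 control at 20 µM and 100% = untreated cell control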
The depositor's hits bear a star.

Screening Cc1nc2ccc(NC(=O)c3cccc(S(=O)(=O)N4CC(C)OC(C)C4)c3)cc2s1 (stereo not drawn) returned PMI act 0.9, PMI act hi M6P 0.9, Lmaj promast 98*, PTEN del growth 92 and HCT116 bCat-KO 95.
O=[N+]([O-])c1ccc2nc(-c3ccc(Cl)cc3)[nH]c2c1 was read as PMI act 1.1, PMI act hi M6P 0.9, Lmaj promast 7, PTEN del growth 2.7* and HCT116 bCat-KO 8.
For O=C(NCC1CCCO1)C(c1cccs1)N(C(=O)c1ccc(CN2CCOCC2)o1)c1ccc(Cl)cc1 (stereo not drawn) the results were PMI act 1, PMI act hi M6P 1.1, Lmaj promast -9, PTEN del growth 91 and HCT116 bCat-KO 92.
`O=C(CNc1ccc2ccccc2c1)N/N=C/c1ccc([N+](=O)[O-])o1` gave PMI act 0.9, PMI act hi M6P 0.5, Lmaj promast 100*, PTEN del growth 8 and HCT116 bCat-KO 20.
`O=C(Nc1nnc(-c2cccs2)o1)c1cccc(Oc2ccccc2)c1` gave PMI act 1.2, PMI act hi M6P 1.2, Lmaj promast 52*, PTEN del growth 10 and HCT116 bCat-KO 19.
`Cc1ccc(-c2nc3ncccc3o2)cc1NC(=O)Cc1ccc(Cl)cc1` gave PMI act 1.1, PMI act hi M6P 1.1, Lmaj promast -6, PTEN del growth 70 and HCT116 bCat-KO 75.
`CC(O)C(NS(=O)(=O)c1ccc(Cl)cc1)C(=O)OCC(=O)N1CCN(c2ccccc2)CC1` (stereo not drawn) gave PMI act 1, PMI act hi M6P 1, Lmaj promast 1, PTEN del growth 89 and HCT116 bCat-KO 87.
`COc1ccccc1N1CCN(C2CCN(C(=O)COc3cccc(C)c3)CC2)CC1` gave PMI act 1, PMI act hi M6P 1, Lmaj promast 56*, PTEN del growth 95 and HCT116 bCat-KO 82.
For Cc1ccc(S(=O)(=O)c2cc3c(=O)n4ccccc4nc3n(Cc3ccco3)c2=N)cc1C the results were PMI act 1.1, PMI act hi M6P 1.3, Lmaj promast 56*, PTEN del growth 62 and HCT116 bCat-KO 70.
Screening COc1ccc(CC(=O)Nc2cccc(-c3ccc4nncn4n3)c2)cc1OC returned PMI act 1, PMI act hi M6P 1 and Lmaj promast 1.
O=C(O)c1ccccc1-c1nc(-c2ccccc2)c(-c2ccccc2)[nH]1 was read as PMI act 1.1, PMI act hi M6P 1.1 and Lmaj promast -13.
`O=C(NC(=S)NC1C2CC3CC(C2)CC1C3)C12CC3CC(CC(C3)C1)C2` (stereo not drawn) gave PMI act 0.8, PMI act hi M6P 1, Lmaj promast 51*, PTEN del growth 83 and HCT116 bCat-KO 76.
CCn1ccnc1CN(C)Cc1nc(Cc2cccc(C(F)(F)F)c2)no1 was read as PMI act 1, PMI act hi M6P 1 and Lmaj promast 6.
Cc1nn(Cc2ccc(Cl)cc2)c(C)c1NC(=O)CSc1nc2c(c(C(F)(F)F)n1)CCc1ccccc1-2 was read as PMI act 1, PMI act hi M6P 1.1, Lmaj promast 11, PTEN del growth 3.5* and HCT116 bCat-KO 15.
For Cc1cc(C(=O)COC(=O)Cn2cnc3c2c(=O)n(C)c(=O)n3C)c(C)n1C the results were PMI act 1, PMI act hi M6P 1, Lmaj promast 8, PTEN del growth 97 and HCT116 bCat-KO 92.
`O=C(NCc1ccccc1)c1cccc(NS(=O)(=O)c2cccc3cccnc23)c1` gave PMI act 1, PMI act hi M6P 1, Lmaj promast 54*, PTEN del growth 103 and HCT116 bCat-KO 90.
`CCC(C)[C@H](N)c1nnc(SCC(=O)c2ccc(Cl)cc2)o1` (stereo partly drawn) gave PMI act 0.9, PMI act hi M6P 0.9, Lmaj promast 90*, PTEN del growth 116 and HCT116 bCat-KO 101.
Cc1oc2c(O)c(O)ccc2c(=O)c1-c1cnn(-c2ccccc2)c1 was read as PMI act 0.2, PMI act hi M6P 0.6, Lmaj promast 34, PTEN del growth 18 and HCT116 bCat-KO 28.
Screening CC(C)CNC(=S)NC(=O)c1ccc(F)cc1 returned PMI act 1, PMI act hi M6P 1, Lmaj promast -2, PTEN del growth 85 and HCT116 bCat-KO 85.
COC(=O)C1(CCSC)NC(c2ccc(O)c(OC)c2)C2C(=O)N(c3ccc(C)cc3)C(=O)C21 (stereo not drawn) was read as PMI act 1, PMI act hi M6P 0.9 and Lmaj promast -6.
`COC(=O)c1ccc(-c2noc(CN(C)CC3CCCCO3)n2)cc1` (stereo not drawn) gave PMI act 1.1, PMI act hi M6P 1.1 and Lmaj promast -3.
Screening CCCCCCCCNc1ncnc2ccccc12 returned PMI act 0.9, PMI act hi M6P 1, Lmaj promast 77*, PTEN del growth 10 and HCT116 bCat-KO 8.
Screening O=S(=O)(Cc1ccccc1)N1CCN(Cc2ccc3c(c2)OCO3)CC1 returned PMI act 0.9, PMI act hi M6P 0.9, Lmaj promast 92*, PTEN del growth 95 and HCT116 bCat-KO 89.
Screening Cn1c(-c2ccc(Cl)cc2)cnc1NCc1cc2c(cc1[N+](=O)[O-])OCO2 returned PMI act 0.9, PMI act hi M6P 1, Lmaj promast 98*, PTEN del growth 71 and HCT116 bCat-KO 72.
Screening Cc1cccc(C2(c3cccc(C)c3)CC2C(=O)Nc2ccc([N+](=O)[O-])cc2O)c1 (stereo not drawn) returned PMI act 0.8, PMI act hi M6P 0.8, Lmaj promast 99*, PTEN del growth 6 and HCT116 bCat-KO 5.9*.
Cc1sc(NC(=S)Nc2ccc(F)cc2)c(C(N)=O)c1C was read as PMI act 0.5, PMI act hi M6P 0.6 and Lmaj promast 4.
CCc1nc(CN2CCCC(C(=O)c3ccc4c5c(cccc35)CC4)C2)c(C)[nH]1 (stereo not drawn) was read as PMI act 0.9, PMI act hi M6P 0.9 and Lmaj promast 99*.
Screening COc1ccccc1CCNC(=O)CSc1ccc(-c2cccs2)nn1 returned PMI act 0.9, PMI act hi M6P 1 and Lmaj promast 19.
For CN(C)CC#CCOC(c1ccccc1)c1ccccc1 the results were PMI act 1, PMI act hi M6P 1 and Lmaj promast 99*.
Screening Cc1cccc(NC(c2ccc(O)cc2)c2ccc3ccc(C)nc3c2O)n1 (stereo not drawn) returned PMI act 0.9, PMI act hi M6P 0.9, Lmaj promast -6, PTEN del growth 90 and HCT116 bCat-KO 88.
Screening COc1cnc(-c2ccccn2)nc1NC(C)C returned PMI act 0.9, PMI act hi M6P 1 and Lmaj promast 100*.
`Cc1ccc(NC(=O)CSc2nnc(C)c(=O)[nH]2)cc1C` gave PMI act 1.1, PMI act hi M6P 1 and Lmaj promast -5.
`Cc1nnc(SCc2cc(=O)[nH]c(Nc3nc(C)c4ccccc4n3)n2)s1` gave Lmaj promast 84*.
